Laboratory results reported in paper PMC11303814 (Nature Communications, 2024).
Substitutions are numbered along the chain they refer to.

Assays:
Type in all cases: cell-based
[1] = target: T1, rP2X7-R125A/Q143A (Rattus norvegicus, UniProt Q64663, Q143A/R125A); assay: TEVC dose response; conditions: read-out: EC50 (apparent affinity), mean ± SD, triplicate
T1 sequence (Q64663 1-595 R125A/Q143A): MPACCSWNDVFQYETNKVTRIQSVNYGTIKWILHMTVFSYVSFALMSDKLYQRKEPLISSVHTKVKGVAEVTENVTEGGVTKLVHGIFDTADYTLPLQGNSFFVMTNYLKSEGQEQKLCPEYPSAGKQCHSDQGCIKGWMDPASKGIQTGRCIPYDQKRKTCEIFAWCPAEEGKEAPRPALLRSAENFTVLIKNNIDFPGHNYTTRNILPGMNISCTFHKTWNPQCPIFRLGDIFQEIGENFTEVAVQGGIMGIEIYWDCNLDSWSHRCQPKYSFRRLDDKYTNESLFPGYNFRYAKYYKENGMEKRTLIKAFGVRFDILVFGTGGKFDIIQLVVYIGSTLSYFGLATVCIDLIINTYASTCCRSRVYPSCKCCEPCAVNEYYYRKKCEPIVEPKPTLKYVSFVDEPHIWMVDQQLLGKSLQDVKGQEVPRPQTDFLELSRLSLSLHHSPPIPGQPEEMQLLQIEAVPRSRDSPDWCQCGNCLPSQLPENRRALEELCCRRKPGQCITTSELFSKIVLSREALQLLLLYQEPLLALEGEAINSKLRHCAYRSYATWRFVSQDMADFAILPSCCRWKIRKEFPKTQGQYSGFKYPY
Procedure, shortened: (§1)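 TEVC was run on Xenopus oocytes ~20 h after injection of wild-type or mutant rP2X7 mRNA, in pH 7.4 HEPES buffer with 0.1 mM flufenamic acid. Receptors were facilitated at 100 µM before recording. Dilution series: ATP 1.5 mM–2 µM (7 points), BzATP 300–0.14 µM (8 points). Responses were normalized to the largest concentration, fitted by nonlinear regression for EC50, and averaged across triplicates (mean ± SD).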

[2] = target: T2, rP2X7-I214G (Rattus norvegicus, UniProt Q64663, I214G); assay: TEVC deactivation time; conditions: after 100 μM ATP or 10 μM BzATP
T2 sequence (Q64663 1-595 I214G): T1 sequence (Q64663 1-595 R125A/Q143A) with A125R, A143Q, I214G
Procedure, shortened: (§2)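 Xenopus oocytes injected with 50 nL of 10 ng/µL mutant rP2X7 mRNA, expressed ~20 h, clamped in pH 7.4 HEPES buffer with 0.1 mM flufenamic acid and EDTA. Currents were evoked by 100 µM ATP or 10 µM BzATP. τ is the time for current to return to 63% of baseline after agonist removal, from a one- or two-phase decay fit. Done in triplicate over first to third applications per oocyte; mean ± SD.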

[3] = target: T3, rP2X7-R125A/I214A (Rattus norvegicus, UniProt Q64663, I214A/R125A); assay: TEVC deactivation time; conditions: after 100 μM ATP or 10 μM BzATP
T3 sequence (Q64663 1-595 R125A/I214A): T1 sequence (Q64663 1-595 R125A/Q143A) with A143Q, I214A
Procedure, shortened: as §2

[4] = target: T2, rP2X7-I214G; assay: TEVC dose response; conditions: read-out: EC50 (apparent affinity), mean ± SD, triplicate
Procedure, shortened: as §1

[5] = target: T4, rP2X7-I214A (Rattus norvegicus, UniProt Q64663, I214A); assay: TEVC dose response; conditions: read-out: EC50 (apparent affinity), mean ± SD, triplicate
T4 sequence (Q64663 1-595 I214A): T1 sequence (Q64663 1-595 R125A/Q143A) with A125R, A143Q, I214A
Procedure, shortened: as §1

| EC50 [1] [µM] | deactivation lifetime τ [2] [s] | deactivation lifetime τ [3] [s] | EC50 [4] [µM] | EC50 [5] [µM] | Compound |
| --- | --- | --- | --- | --- | --- |
| 114 ± 30 | 2.9 ± 0.2 | 3.7 ± 0.8 | 171 ± 14 | 68 ± 11 | Nc1ncnc2c1ncn2[C@@H]1O[C@H](COP(=O)(O)OP(=O)(O)OP(=O)(O)O)[C@@H](O)[C@H]1O [ATP] |
| 18 ± 4 | 8.9 ± 2.2 | 23 ± 13 | 8 ± 1 | 2.5 ± 0.8 | BzATP |
